Measurements taken from ChEMBL document CHEMBL4422614 (Eur J Med Chem, 2019).
Calls of active or inactive are those of the source. The rule behind the calls is not given here.

Experiments:
[1] = Metal chelating activity assessed as inhibition of Cu2+-induced amyloid beta (1 to 42 residues) aggregation at 25 uM after 24 hrs by thioflavin-T fluorescence assay (reference value: 156%); set-up: scale not given: the % may be the effect or the level left
Method in brief: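 Aβ1-42 was incubated with Cu(II) (CuSO4) with or without compound, and thioflavin T fluorescence was read. The Aβ-alone signal was set as 100%. Mean ± SD of three independent experiments.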

[2] = tested on: SH-SY5Y; assay: Cytotoxicity against human SH-SY5Y cells assessed as effect on cell viability at 10 uM after 24 hrs by MTT assay; format: cell-based
Method in brief: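 SH-SY5Y viability was measured by MTT after exposure to compounds at 10 µM. Results are percent of vehicle control from three independent experiments.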

[3] = target: 3',5'-cyclic-AMP phosphodiesterase 4D (Homo sapiens, UniProt Q08499); assay: Inhibition of human PDE4D2 (86 to 413 residues) catalytic domain using [3H]-cAMP as substrate after 15 mins by liquid scintillation counting method
[4] = Antioxidant activity assessed as trolox equivalent of AAPH-induced radical scavenging activity at 10 to 20 uM preincubated for 10 mins followed by AAPH addition measured every minute for 120 mins by ORAC fluorescein assay; format: functional
Method in brief: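 ORAC values are expressed as trolox equivalents, mean ± SD of three independent experiments.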

[5] = in vitro; conditions: PAMPA
[6] = tested on: Mus musculus; assay: Cognition enhancement activity in amyloid beta (25 to 35 residues) induced C57BL/6J mouse model of Alzheimer's disease assessed as swimming time in effective region at 4 mg/kg/day, ig administered for 26 consecutive days by Morris water maze test (4.3 +/- 1.3 sec); format: functional
Method in brief: (§1)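 Mice were randomized into 7 groups. All except sham got an ICV injection of Aβ25-35 (3 nmol); sham got the same volume of saline ICV. Dosing was intragastric daily for 26 days, with 0.5% CMC-Na as vehicle for sham and model. Body weight, diarrhea and emesis-like behavior were monitored.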

[7] = tested on: Mus musculus; assay: Neuroprotection in amyloid beta (25 to 35 residues) induced C57BL/6J mouse model of Alzheimer's disease assessed as reduction in ratio of apoptotic neuron in CA3 hippocampus region at 4 mg/kg/day, ig administered for 26 consecutive days by hematoxylin and eosin staining-based light microscopic analysis (reference value: 80.2 +/- 8.6%); format: ADME, organism-based; set-up: scale not given: the % may be the effect or the level left; conditions: in vivo, po
Method in brief: (§2)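 Hippocampal CA1, CA3 and DG neurons were stained with H&E after the Aβ25-35 ICV model and 26-day intragastric dosing. Denatured cell index = denatured cells/total cells, n = 5. Values are mean ± SD, two-way ANOVA versus model.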

[8] = tested on: Mus musculus; assay: Cognition enhancement activity in amyloid beta (25 to 35 residues) induced C57BL/6J mouse model of Alzheimer's disease assessed as swimming path length in virtual platform at 4 mg/kg/day, ig administered for 26 consecutive days by Morris water maze test (10.2 +/- 3.2 cm); format: functional; method in brief: as §1
[9] = tested on: Mus musculus; assay: Neuroprotection in amyloid beta (25 to 35 residues) induced C57BL/6J mouse model of Alzheimer's disease assessed as reduction in ratio of apoptotic neuron in DG hippocampus region at 4 mg/kg/day, ig administered for 26 consecutive days by hematoxylin and eosin staining-based light microscopic analysis (reference value: 55.8 +/- 7.2%); format: ADME, organism-based; set-up: scale not given: the % may be the effect or the level left; conditions: in vivo, po; method in brief: as §2
[10] = tested on: Mus musculus; assay: Neuroprotection in amyloid beta (25 to 35 residues) induced C57BL/6J mouse model of Alzheimer's disease assessed as reduction in ratio of apoptotic neuron in CA1 hippocampus region at 4 mg/kg/day, ig administered for 26 consecutive days by hematoxylin and eosin staining-based light microscopic analysis (reference value: 40.6 +/- 12.5%); format: ADME, organism-based; set-up: scale not given: the % may be the effect or the level left; conditions: in vivo, po; method in brief: as §2
[11] = tested on: Mus musculus; assay: Cognition enhancement activity in amyloid beta (25 to 35 residues) induced C57BL/6J mouse model of Alzheimer's disease assessed as swimming speed at 30 mg/kg/day, ig administered for 26 consecutive days by Morris water maze test (reference value: 15.6 +/- 2.4 cm/sec); format: functional; method in brief: as §1
[12] = tested on: Mus musculus; assay: Cognition enhancement activity in amyloid beta (25 to 35 residues) induced C57BL/6J mouse model of Alzheimer's disease assessed as decrease in escape latancy at 4 mg/kg/day, ig administered for 26 consecutive days by Morris water maze test; format: functional, organism-based; method in brief: as §1
[13] = Drug metabolism in Sprague-Dawley rat liver microsomes assessed as metabolic rate up to 180 mins in presence of NADPH by UV-based LC-MS/MS analysis; format: ADME, Microsome; conditions: 3 h
[14] = in vitro; conditions: Sprague-Dawley, rat
[15] = Metal chelating activity assessed as inhibition of Cu(II)-induced amyloid beta (1 to 42 residues) aggregation at 25 uM after 24 hrs by TEM assay
Method in brief: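 Samples were prepared as for the ThT assay. 10 µL aliquots were applied to carbon-coated copper grids for 2 min, then stained with 3% phosphotungstic acid for 2 min and imaged by transmission electron microscopy.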

[16] = tested on: Mus musculus; assay: Cognition enhancement activity in amyloid beta (25 to 35 residues) induced C57BL/6J mouse model of Alzheimer's disease assessed as swimming time in effective region at 30 mg/kg/day, ig administered for 26 consecutive days by Morris water maze test (4.3 +/- 1.3 sec); format: functional; method in brief: as §1
[17] = tested on: Mus musculus; assay: Cognition enhancement activity in amyloid beta (25 to 35 residues) induced C57BL/6J mouse model of Alzheimer's disease assessed as swimming path length in virtual platform at 30 mg/kg/day, ig administered for 26 consecutive days by Morris water maze test (10.2 +/- 3.2 cm); format: functional; method in brief: as §1
[18] = tested on: Mus musculus; assay: Cognition enhancement activity in amyloid beta (25 to 35 residues) induced C57BL/6J mouse model of Alzheimer's disease assessed as decrease in escape latancy at 30 mg/kg/day, ig administered for 26 consecutive days by Morris water maze test; format: functional, organism-based; method in brief: as §1
[19] = tested on: Mus musculus; assay: Neuroprotection in amyloid beta (25 to 35 residues) induced C57BL/6J mouse model of Alzheimer's disease assessed as reduction in ratio of apoptotic neuron in DG hippocampus region at 30 mg/kg/day, ig administered for 26 consecutive days by hematoxylin and eosin staining-based light microscopic analysis (reference value: 55.8 +/- 7.2%); format: ADME, organism-based; set-up: scale not given: the % may be the effect or the level left; conditions: in vivo, po; method in brief: as §2
[20] = tested on: Mus musculus; assay: Cognition enhancement activity in amyloid beta (25 to 35 residues) induced C57BL/6J mouse model of Alzheimer's disease assessed as swimming speed at 4 mg/kg/day, ig administered for 26 consecutive days by Morris water maze test (reference value: 15.6 +/- 2.4 cm/sec); format: functional; method in brief: as §1
[21] = Metal chelating activity assessed as inhibition of Cu(II)-induced amyloid beta (1 to 42 residues) aggregation at 25 uM after 24 hrs by thioflavin-T fluorescence assay (reference value: 156%); set-up: scale not given: the % may be the effect or the level left
Method in brief: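 Aβ1-42 was incubated with CuSO4 with or without compound, and thioflavin T fluorescence was read. Fluorescence is given as percent of Aβ alone, as mean ± SD of three independent experiments.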

[22] = tested on: Mus musculus; assay: Neuroprotection in C57BL/6J mouse model of amyloid beta (25 to 35 residues) induced Alzheimer's disease assessed as reduction in ratio of apoptotic neuron in CA1 hippocampus region at 30 mg/kg/day, ig administered for 26 consecutive days by hematoxylin and eosin staining-based light microscopic analysis (reference value: 40.6 +/- 12.5%); format: ADME, organism-based; set-up: scale not given: the % may be the effect or the level left; conditions: in vivo, po; method in brief: as §2
[23] = tested on: Mus musculus; assay: Neuroprotection in amyloid beta (25 to 35 residues) induced C57BL/6J mouse model of Alzheimer's disease assessed as reduction in ratio of apoptotic neuron in CA3 hippocampus region at 30 mg/kg/day, ig administered for 26 consecutive days by hematoxylin and eosin staining-based light microscopic analysis (reference value: 80.2 +/- 8.6%); format: ADME, organism-based; set-up: scale not given: the % may be the effect or the level left; conditions: in vivo, po; method in brief: as §2

3',5'-cyclic-AMP phosphodiesterase 4D, sequence (Q08499 whole entry, the tested form may be a part): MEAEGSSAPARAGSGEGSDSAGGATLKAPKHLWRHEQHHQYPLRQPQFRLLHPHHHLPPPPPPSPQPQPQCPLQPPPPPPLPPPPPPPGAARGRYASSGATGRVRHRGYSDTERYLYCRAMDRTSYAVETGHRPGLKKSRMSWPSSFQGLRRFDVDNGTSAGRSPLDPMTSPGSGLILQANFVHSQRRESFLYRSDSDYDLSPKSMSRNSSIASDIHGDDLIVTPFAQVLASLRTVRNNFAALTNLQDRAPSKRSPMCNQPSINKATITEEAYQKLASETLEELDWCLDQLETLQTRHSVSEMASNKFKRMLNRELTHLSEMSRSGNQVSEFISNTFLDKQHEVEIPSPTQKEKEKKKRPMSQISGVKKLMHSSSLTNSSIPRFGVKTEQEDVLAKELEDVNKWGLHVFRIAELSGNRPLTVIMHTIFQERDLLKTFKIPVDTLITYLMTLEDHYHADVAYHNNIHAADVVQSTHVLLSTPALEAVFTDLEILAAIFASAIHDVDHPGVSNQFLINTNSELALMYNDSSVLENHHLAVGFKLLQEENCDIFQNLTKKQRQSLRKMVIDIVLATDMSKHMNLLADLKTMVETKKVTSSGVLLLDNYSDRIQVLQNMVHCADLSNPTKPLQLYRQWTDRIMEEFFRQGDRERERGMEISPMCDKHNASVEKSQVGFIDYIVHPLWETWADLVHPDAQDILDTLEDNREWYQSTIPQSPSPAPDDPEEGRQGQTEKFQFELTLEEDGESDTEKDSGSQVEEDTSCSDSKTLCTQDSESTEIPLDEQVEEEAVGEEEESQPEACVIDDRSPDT

SMILES | IC50 [3] | Activity [4] | Papp at 10 h, 100 ug/ml [5] | further results
COc1ccc(C(=O)Nc2cc(Cl)c(O)c3ncccc23)cc1OC1CCCC1.Cl | 3.13 µM | 0.56 equiv |  | Activity [1]: 70.2%; Activity [2]: Toxic
O=C(Nc1ccc2cccc(O)c2n1)c1ccc(OC(F)F)c(OCC2CC2)c1 | 4.06 µM | 0.34 equiv | 15.8 ×10⁻⁶ cm/s | 
Cl.O=C(Nc1cc(Cl)c(O)c2ncccc12)c1ccc(OC(F)F)c(OCC2CC2)c1 | 3.83 µM | 0.74 equiv |  | Activity [1]: 82%; Activity [2]: Toxic
COc1ccc(C2CNC(=O)C2)cc1OC1CCCC1 (stereo not drawn) [ROLIPRAM] |  | 0.07 equiv | 18.9 ×10⁻⁶ cm/s | Time [6]: 5.7 s; Activity [7]: 41.1%; Activity [8]: 16.5 cm; Activity [9]: 25.7%; Activity [10]: 33.5%; Activity [11]: 15.1 cm/s; Activity [12]: Active
C[C@]12CC[C@H]3[C@@H](CCC4=CC(=O)CC[C@@]43C)[C@@H]1CC[C@@H]2O [TESTOSTERONE] |  |  |  | K [13]: 0.301 min⁻¹
COc1ccc(NC(=O)c2ccc3cccc(O)c3n2)cc1OC | 4.32 µM | 1.03 equiv |  | 
COc1ccc(C(=O)Nc2ccc3cccc(O)c3n2)cc1OC1CCCC1 | 4.64 µM | 0.7 equiv | 16.4 ×10⁻⁶ cm/s | 
COc1ccc(NC(=O)c2ccc3c(Cl)cc(Cl)c(O)c3n2)cc1OC | 8.07 µM | 1.05 equiv |  | 
COc1ccc(NC(=O)c2ccc3c(Cl)cc(Cl)c(O)c3n2)cc1OC1CCCC1 | 6.78 µM | 1.29 equiv |  | 
COc1ccc(NC(=O)c2ccc3cccc(O)c3n2)cc1OC1CCCC1 | 4.15 µM | 1.98 equiv |  | 
COc1ccc(C(=O)Nc2cc(I)c(O)c3ncccc23)cc1OC1CCCC1.Cl | 0.597 µM | 1.01 equiv | 5.86 ×10⁻⁶ cm/s | 
COc1cc2c(cc1OC)C(=O)C(CC1CCN(Cc3ccccc3)CC1)C2 (stereo not drawn) [DONEPEZIL] |  |  |  | K [13]: 0.00917 min⁻¹; half-life ([14]; microsomes): 75.6 min
COc1ccc(C(=O)Nc2ccc(O)c3ncccc23)cc1OC | 7.63 µM | 1.34 equiv |  | 
Oc1c(I)cc(Cl)c2cccnc12 [CLIOQUINOL] |  | 0.6 equiv | 5.2 ×10⁻⁶ cm/s | Activity [15]: Active; Time [16]: 5.8 s; Activity [17]: 18 cm; Activity [18]: Active; Activity [19]: 19.7%; Activity [20]: Active; Activity [11]: 16 cm/s; K [13]: 0.0194 min⁻¹; half-life ([14]; liver microsomes): 35.8 min; Activity [21]: 66%; Activity [22]: 24.2%; Activity [23]: 37.8%
COc1ccc(C(=O)Nc2cc(I)c(O)c3ncccc23)cc1OC | 7.36 µM | 1.3 equiv |  | 
Cl.O=C(Nc1cc(I)c(O)c2ncccc12)c1ccc(OC(F)F)c(OCC2CC2)c1 | 0.426 µM | 0.69 equiv | 7.05 ×10⁻⁶ cm/s | 
